Measurements published in ChEMBL document CHEMBL4311931, “Controlling cellular distribution of drugs with permeability modifying moieties” (Medchemcomm, 2019).

Experiments:
[1] = molecular target: T1, Beta-2 adrenergic receptor (Homo sapiens, UniProt P07550); test: Displacement of [3H](-)CGP 12177 from human recombinant beta2 adrenoceptor after 120 mins by scintillation counting method
Target sequence in this assay (P07550 whole entry): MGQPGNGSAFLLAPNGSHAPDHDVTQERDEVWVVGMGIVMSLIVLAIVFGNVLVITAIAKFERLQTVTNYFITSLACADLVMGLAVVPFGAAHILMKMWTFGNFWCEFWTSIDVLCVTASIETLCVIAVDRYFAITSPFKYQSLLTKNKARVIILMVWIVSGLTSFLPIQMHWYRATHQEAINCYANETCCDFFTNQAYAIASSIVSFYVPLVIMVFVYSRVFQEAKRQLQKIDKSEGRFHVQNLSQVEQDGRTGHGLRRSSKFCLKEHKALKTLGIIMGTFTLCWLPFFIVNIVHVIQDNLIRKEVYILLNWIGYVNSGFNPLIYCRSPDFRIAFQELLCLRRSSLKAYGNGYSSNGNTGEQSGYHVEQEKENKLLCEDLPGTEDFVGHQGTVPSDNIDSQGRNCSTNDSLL

[2] = molecular target: T2, 5-hydroxytryptamine receptor 1A (Homo sapiens, UniProt P08908); test: Displacement of [3H]-OH-DPAT from human recombinant 5-HT1A receptor measured after 60 mins by scintillation counter method
T2 sequence (P08908 whole entry): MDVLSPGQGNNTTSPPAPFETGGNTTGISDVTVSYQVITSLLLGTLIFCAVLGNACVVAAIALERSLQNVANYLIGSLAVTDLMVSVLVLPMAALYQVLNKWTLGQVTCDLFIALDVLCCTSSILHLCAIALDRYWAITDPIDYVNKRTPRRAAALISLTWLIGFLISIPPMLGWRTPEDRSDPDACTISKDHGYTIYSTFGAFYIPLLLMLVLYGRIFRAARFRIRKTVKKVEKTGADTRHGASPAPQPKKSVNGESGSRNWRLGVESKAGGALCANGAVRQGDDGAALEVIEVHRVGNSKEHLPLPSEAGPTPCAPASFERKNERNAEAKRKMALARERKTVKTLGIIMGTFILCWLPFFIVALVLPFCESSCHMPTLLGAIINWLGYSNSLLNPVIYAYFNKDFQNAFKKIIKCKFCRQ

[3] = molecular target: T1, Beta-2 adrenergic receptor; test: Displacement of [3H](-)CGP 12177 from human recombinant beta2 adrenoceptor after 120 mins by scintillation counting method relative to parent compound
Target sequence in this assay (P07550 whole entry, looked up): as the sequence (P07550 whole entry) above

[4] = molecular target: T3, 5-hydroxytryptamine receptor 1A (Homo sapiens) (UniProt P08908); test: Displacement of [3H]-OH-DPAT from human recombinant 5-HT1A receptor measured after 60 mins by scintillation counter method relative to parent compound
T3 sequence (whole entry): T2 sequence (P08908 whole entry)

[5] = molecular target: T2, 5-hydroxytryptamine receptor 1A; test: Antagonist activity at human 5HT1A expressed in BAF3 cells by fluorimetry analysis; assay type: cell-based
[6] = molecular target: T1, Beta-2 adrenergic receptor; test: Antagonist activity at human recombinant beta2 adrenoreceptor expressed in CHOK1 cells incubated for 30 mins by HTRF; assay type: cell-based
Target sequence in this assay (P07550 whole entry): as the sequence (P07550 whole entry) above

[7] = molecular target: T1, Beta-2 adrenergic receptor; test: Antagonist activity at human recombinant beta2 adrenoreceptor expressed in CHOK1 cells incubated for 30 mins by HTRF relative to parent compound; assay type: cell-based
Target sequence in this assay (P07550 whole entry, looked up): as the sequence (P07550 whole entry) above

[8] = Permeability of compound in 5% DMSO after 7 hrs by PAMPA; assay type: ADME; conditions: read-out: permeability
K562 = test: Antiproliferative activity against human K562 cells assessed as reduction in cell viability by measuring ATP level incubated for 3 days by Celltiter-Glo assay; assay type: functional, cell-based; conditions: K562, 72 h
Procedure, shortened: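 K562 cells grown in RPMI 1640 with 50 mM HEPES and 10% FBS at 37 °C in 5% CO2, then plated at 20 000 cells per well. Compounds were log-serially diluted in DMSO, then in RPMI, to final concentrations of 10 000 nM to 0.01 nM. Cells were exposed for 3 days, and total intracellular ATP was read by CellTiter-Glo. IC50 is the geometric mean of at least two duplicate runs.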

[9] = molecular target: T4, Nicotinamide phosphoribosyltransferase (Homo sapiens, UniProt P43490); test: Displacement of fluorescent labelled OG488 from human full length FLAG-tagged NAMPT (1 to 491 residues) expressed in HEK293-6E cells in absence of PRPP by TR-FRET assay; assay type: cell-based
[10] = molecular target: T4, Nicotinamide phosphoribosyltransferase; test: Displacement of fluorescent labelled OG488 from human full length FLAG-tagged NAMPT (1 to 491 residues) expressed in HEK293-6E cells in presence of PRPP by TR-FRET assay; assay type: cell-based
PC-3 = test: Antiproliferative activity against human PC3 cells assessed as reduction in cell viability by Celltiter-Glo assay; assay type: functional, cell-based
Procedure, shortened: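 PC3 cells from ATCC, authenticated by STR analysis. Viability was read by CellTiter-Glo, and cell EC50 is the geometric mean of at least two duplicate runs.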

DLD-1 [11] = test: cells; conditions: Homo sapiens
DLD-1 [12] = test: cells; conditions: Homo sapiens; remark: listed apart in the source

T4 sequence (P43490 whole entry, the tested form may be a part): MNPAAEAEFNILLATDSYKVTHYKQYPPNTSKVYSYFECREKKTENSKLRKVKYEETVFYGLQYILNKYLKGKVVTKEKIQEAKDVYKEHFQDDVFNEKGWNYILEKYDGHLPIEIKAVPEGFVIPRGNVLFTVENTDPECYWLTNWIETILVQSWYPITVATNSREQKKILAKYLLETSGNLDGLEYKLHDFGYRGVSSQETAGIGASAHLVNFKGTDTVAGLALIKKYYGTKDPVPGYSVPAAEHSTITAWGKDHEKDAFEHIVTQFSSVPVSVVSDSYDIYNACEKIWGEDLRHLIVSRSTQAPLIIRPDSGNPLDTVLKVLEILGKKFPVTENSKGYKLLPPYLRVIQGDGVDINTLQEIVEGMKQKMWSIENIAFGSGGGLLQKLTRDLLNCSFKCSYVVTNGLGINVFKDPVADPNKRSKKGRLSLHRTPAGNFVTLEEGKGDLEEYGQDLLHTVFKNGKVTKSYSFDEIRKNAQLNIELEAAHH

Row | SMILES | Ki [1] [µM] | Ki [2] [µM] | fold change (FC) [3] | fold change (FC) [4] | IC50 [5] [µM] | IC50 [6] [µM] | fold change (FC) [7] | Papp at 7 h [8] [×10⁻⁶ cm/s] | also measured
1 | CC(C)NCC(O)COc1ccccc1CCCSCC(=O)NCCOCCOCCN (centres undefined) | 0.0029 | 2.86 | 0.19 | 6.32 | > 10 | 0.019 | 0.26 | – | –
2 | Cc1nc(Nc2ncc(C(=O)Nc3c(C)cccc3Cl)s2)cc(N2CCN(CCOCCOCCNC(=O)CS(=O)(=O)O)CC2)n1 | – | – | – | – | – | – | – | 0.0274 | IC50 (K562): 0.12 µM
3 | Cc1nc(Nc2ncc(C(=O)Nc3c(C)cccc3Cl)s2)cc(N2CCN(CCOCCOCCNC(=O)CCCCCC3(C)C(/C=C/C=C/C=C4/N(CCCS(=O)(=O)O)c5ccc(S(=O)(=O)O)cc5C4(C)C)=[N+](CCCS(=O)(=O)[O-])c4ccc(S(=O)(=O)O)cc43)CC2)n1 (centres undefined) | – | – | – | – | – | – | – | – | IC50 (K562): 0.0291 µM
4 | C=CCc1ccccc1OCC(O)CNCCOCCOCCOCCOCCNC(=O)CCCCCC1(C)C(/C=C/C=C/C=C2/N(CCCS(=O)(=O)O)c3ccc(S(=O)(=O)O)cc3C2(C)C)=[N+](CCCS(=O)(=O)[O-])c2ccc(S(=O)(=O)O)cc21 (centres undefined) | 0.547 | 2.86 | 1090 | 132 | > 1 | 0.5 | 151 | – | –
5 | NCCOCCOCC(=O)NCc1cccc(C(=O)N2CCC(CCCCNC(=O)/C=C/c3cccnc3)CC2)c1 | – | – | – | – | – | – | – | 0.016 | Ki [9]: 0.06 µM; Ki [10]: 0.0019 µM; IC50 (PC-3): 0.296 µM
6 | O=C(O)C1C(C(=O)O)C(C(=O)NCCOCCOCC(=O)N2CCN(C(=O)c3cc(Cc4n[nH]c(=O)c5ccccc45)ccc3F)CC2)C1C(=O)O (centres undefined) | – | – | – | – | – | – | – | – | EC50 (DLD-1 [11]): > 100 µM; EC50 (DLD-1 [12]): 7.8 µM
7 | Cc1sc2c(c1C)C(c1ccc(Cl)cc1)=N[C@@H](CC(=O)OC(C)(C)C)c1nnc(C)n1-2 | – | – | – | – | – | – | – | 2.24 | –
8 | O=C(c1cc(Cc2n[nH]c(=O)c3ccccc23)ccc1F)N1CCN(C(=O)C2CC2)CC1 [OLAPARIB] | – | – | – | – | – | – | – | 3.37 | EC50 (DLD-1 [11]): 19 µM; EC50 (DLD-1 [12]): 0.1 µM
9 | C=CCc1ccccc1OCC(O)CNCCOCCOCCOCCOCCNC(=O)CS(=O)(=O)O (centres undefined) | 0.752 | 0.261 | 150 | 12.1 | > 1 | 0.0834 | 25.3 | – | –
10 | CC(C)NCC(O)COc1ccccc1CCCSCC(=O)NCCOCCOCCNC(=O)CS(=O)(=O)O (centres undefined) | 0.0164 | 1.78 | 1.09 | 15.1 | > 10 | 0.086 | 1.19 | – | –
11 | CC(C)(C)OC(=O)NCCOCCOCC(=O)NCc1cccc(C(=O)N2CCC(CCCCNC(=O)/C=C/c3cccnc3)CC2)c1 | – | – | – | – | – | – | – | 1.2 | Ki [9]: 0.014 µM; Ki [10]: 0.0002 µM; IC50 (PC-3): 0.0307 µM
12 | Cc1nn(C)cc1-c1ccc2cc(CCN3CCC[C@H]3C)ccc2n1 | – | – | – | – | – | – | – | 1.13 | –
13 | CC(C)NCC(O)COc1ccccc1CCCSCC(=O)NCCOCCOCCNC(=O)OC(C)(C)C (centres undefined) | 0.0032 | 0.0489 | 0.21 | 0.871 | 0.64 | 0.022 | 0.31 | 0.0189 | –
14 | CC1(CCCCCC(=O)NCCOCCOCC(=O)N2CCN(C(=O)c3cc(Cc4n[nH]c(=O)c5ccccc45)ccc3F)CC2)C(/C=C/C=C/C=C2/N(CCCS(=O)(=O)O)c3ccc(S(=O)(=O)O)cc3C2(C)C)=[N+](CCCS(=O)(=O)[O-])c2ccc(S(=O)(=O)O)cc21 (centres undefined) | – | – | – | – | – | – | – | – | EC50 (DLD-1 [11]): 70 µM; EC50 (DLD-1 [12]): 0.6 µM
15 | C=CCc1ccccc1OCC(O)CNCCOCCOCCOCCOCCNC(=O)OC(C)(C)C (centres undefined) | 0.0037 | 0.0241 | 7.4 | 1.12 | > 1 | 0.0069 | 2.09 | – | –
16 | Cc1nc(Nc2ncc(C(=O)Nc3c(C)cccc3Cl)s2)cc(N2CCN(CCOCCOCCN)CC2)n1 | – | – | – | – | – | – | – | 0.056 | IC50 (K562): 0.628 µM
17 | Cc1nc(Nc2ncc(C(=O)Nc3c(C)cccc3Cl)s2)cc(N2CCN(CCOCCOCCNC(=O)C3C(C(=O)O)C(C(=O)O)C3C(=O)O)CC2)n1 (centres undefined) | – | – | – | – | – | – | – | 0.0122 | IC50 (K562): 0.183 µM
18 | CC(C)NCC(O)COc1ccccc1CCCSCC(=O)NCCOCCOCCNC(=O)CCCCCC1(C)C(/C=C/C=C/C=C2/N(CCCS(=O)(=O)O)c3ccc(S(=O)(=O)O)cc3C2(C)C)=[N+](CCCS(=O)(=O)[O-])c2ccc(S(=O)(=O)O)cc21 (centres undefined) | 0.026 | 0.925 | 1.73 | 18.9 | > 10 | 0.096 | 1.33 | – | –
